Shown are actives, neighbours in structure and some others; about 1.2% of the full set was active somewhere.
Runt-SMMHC FRET = Runt domain-CBFb-SMMHC interaction inhibition. Q01196+Q13951. Cerulean-Runt/Venus-CBFb-SMMHC FRET ratio 530/480, 1 h. inhibition, % at 20 µM. hit rate 0.74% among 220,000;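 active means mean inhibition across duplicate retests at 20 µM reaching about 50%, limit read from the data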;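 further: 0% = DMSO wells and 100% = wells with excess untagged CBFb-SMMHC; inhibitors lower the FRET ratio by blocking Runt binding to CBFb-SMMHC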
Target sequence (Q01196 whole entry, looked up, the tested form may be a part): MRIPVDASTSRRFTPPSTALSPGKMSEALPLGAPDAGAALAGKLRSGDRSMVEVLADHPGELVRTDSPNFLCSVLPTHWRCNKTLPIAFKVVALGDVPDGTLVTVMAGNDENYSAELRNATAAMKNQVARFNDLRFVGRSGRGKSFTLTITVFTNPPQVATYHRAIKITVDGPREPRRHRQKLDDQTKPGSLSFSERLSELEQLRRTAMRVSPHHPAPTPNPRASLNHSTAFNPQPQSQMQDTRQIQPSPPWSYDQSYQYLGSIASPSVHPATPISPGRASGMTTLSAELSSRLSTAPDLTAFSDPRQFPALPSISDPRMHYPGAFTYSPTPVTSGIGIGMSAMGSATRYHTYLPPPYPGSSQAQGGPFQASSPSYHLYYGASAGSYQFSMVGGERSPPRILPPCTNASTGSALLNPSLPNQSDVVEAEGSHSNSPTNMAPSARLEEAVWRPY
Target sequence (Q13951 whole entry, looked up, the tested form may be a part): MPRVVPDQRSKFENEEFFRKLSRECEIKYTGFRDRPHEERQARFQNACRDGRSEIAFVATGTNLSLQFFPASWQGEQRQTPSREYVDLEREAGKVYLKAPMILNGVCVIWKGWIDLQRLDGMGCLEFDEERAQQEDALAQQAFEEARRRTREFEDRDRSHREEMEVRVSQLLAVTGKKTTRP
Runt-CBFb FRET = blocks binding of human RUNX1 Runt domain to CBFb; inhibition, % at 20 µM; hit rate 0.46% among 220,000; Cerulean-Runt/Venus-CBFb FRET ratio 530/480, 1 h;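 active means inhibition over about 50% at 20 µM in the single-dose screen, limit read from the data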;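 further: 0% = DMSO wells and 100% = excess unlabeled CBFb competitor control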
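Reagent – Venus-CBFb binding partner, 100 nM · Assay system – Cerulean-tagged RUNX1 Runt domain (FRET donor) fusion protein · Input – 100 nM per protein · Incubation – two 1 h room-temperature incubations shielded from light · Measured by – FRET fluorescence · Medium – Tris buffer pH 7.5 with salts and BSA · Benchmarks – unlabeled CBFb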
RanGTP-Impb inh = inhibitors of RanGTP-importin-beta interaction, primary screen, biochemical, FRET, CFP-Ran, YFP-importin-beta, homogeneous. hit rate 1.1% among 300,000. cell-free CFP-Ran/YFP-importin-beta FRET ratio. inhibition, % (concentration not given with the values);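 active means more than half of the replicate wells show a fall in the fluorescence ratio signal beyond about 16%, limit read from the data, passing the limit was not always enough; inconclusive means exactly half of the replicate wells pass the set limit; inactive means fewer than half of replicates pass the limit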;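 further: 0% = DMSO wells and 100% = Ran loaded with GDP instead of GTP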
CaV13 FRET inh = Primary screen for inhibitors of IQ motif and Ca2+-dependent inactivation inhibitor domain binding in CACNA1D, Förster resonance energy transfer in living cells, …. HEK cells, CFP/YFP FRET ICDI-IQ, plate reader, 10 min; percent FRET-ratio fall versus neutral wells. inhibition, % at 12.3 µM. hit rate 0.098% among 340,000. AID 743397;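 active means mean replicate inhibition of at least 30% and at least 1% of replicates passing that level; inconclusive means only one of the two criteria is met; inactive means neither criterion is met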;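 further: 0% = median of the neutral control wells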
Numbers without * were called inactive; u = inconclusive; x = not tested or not shown.

SMILES	Runt-SMMHC FRET	Runt-CBFb FRET	RanGTP-Impb inh	CaV13 FRET inh
Cc1nc2ccccc2n1/N=C/c1ccc([N+](=O)[O-])o1	x	x	-1.3	-9.3
Cc1ccc(-n2c3nc(=O)n(C)c(=O)c-3cc3ccccc32)cc1	81.1*	10.0	86.2*	-2.4
Cc1ccc(-n2c(=O)cc(N3CCc4ccccc4C3)[nH]c2=O)cc1	1.5	2.4	40.1*	x
Oc1ccccc1C1=NN(c2ccccc2)C(c2ccc(F)cc2)C1 (centres undefined)	x	x	-2.7	-12.6
Cc1ccc(S(=O)(=O)NCCCN2CCOCC2)cc1C	-0.3	-3.6	9.0	-5.4
COc1ccc(C([O-])=Nc2ccc[n+](-c3nc4ccccc4nc3NS(=O)(=O)c3ccccc3)c2)cc1	-6.3	-6.5	-0.2	-4.0
Cc1ccc(N=Cc2cc(Cc3ccccc3Cl)cc([N+](=O)[O-])c2O)c(O)c1	-44.3	-17.8	-7.3	x
CCOC(=O)C1CCN(C(=O)Nc2ccc3nc(-c4ccco4)c(-c4ccco4)nc3c2)CC1	-219.0	-44.4	74.9*	x
Cc1ccc(NC(=O)CCC(=O)N/N=C/c2ccc([N+](=O)[O-])o2)cc1C	0.3	3.3	21.4*	-6.6
CCOC(=O)c1ccc(N2N=C(C)/C(=C/C=C/c3ccco3)C2=O)cc1	-12.8	-4.4	-0.2	-5.2
Cc1ccc(CN2C(=O)N/C(=C/c3ccc(-c4ccc(C(=O)O)cc4)o3)C2=O)cc1	80.3*	126.2*	u	-4.8
CCOC(=O)c1c(NC(=O)CCS(=O)(=O)c2ccccc2)sc2c1CCN(C(C)C)C2	x	x	127.0*	x
CN(C)CCN1C(=O)C(O)=C(C(=O)c2cc3ccccc3o2)C1c1ccccn1 (centres undefined)	-10.4	-0.5	25.5*	x
O=C1CCN2C=Nc3cccc4ccc1c2c34	79.3	-65.5	69.3*	-23.2
C=CCN1C(=O)/C(=C\c2cccc(OC(=O)c3ccco3)c2)SC1=S	x	x	-4.0	-2.6
CCS(=O)(=O)c1ccc(N)cc1	0.4	0.8	-0.3	-4.8
Cc1cccc(/C(N)=N/OC(=O)N2CCOCC2)c1	0.4	-0.1	0.3	x
CCCSc1ccc(-c2nn(-c3ccccc3)cc2/C=C(/C#N)C(=O)NCCCOC)cc1	-16.0	-14.5	4.2	-2.9
CC1(C)CC(=O)CC(=Nc2ccc(C(=O)O)cc2)C1	2.6	-0.4	44.9*	x
O=C(Nc1ccc2nc(-c3ccco3)c(-c3ccco3)nc2c1)N1CCCCCC1	-126.2	-17.7	79.8*	x
CCOc1ccc(CNCCNC(=O)c2nonc2N)cc1	1.2	0.7	-2.0	-7.1
COc1cc(NC(=O)C(C)(C)C)c(C(=O)OCC(=O)Nc2cc(C)on2)cc1OC	x	x	x	-12.5
Cc1nn(-c2ccccc2)nc1C(=O)Oc1cc(C(F)(F)F)nn1-c1ccccc1	-0.3	-1.8	2.1	-3.1
CCSc1ccc(-c2nn(-c3ccccc3)cc2/C=C(/C#N)C(=O)NCCCOC)cc1	59.5*	23.5	x	-3.4
C/C(CC(=O)Nc1ccc(F)cc1)=N\NC(=O)c1ccccn1	0.6	0.9	179.2*	-12.4
SMILES	Runt-SMMHC FRET	Runt-CBFb FRET	RanGTP-Impb inh	CaV13 FRET inh
N#Cc1c(N)n(C2CCCCC2)c2nc3ccccc3nc12	58.3*	78.3*	42.8*	x
COc1ccc(N2C(=NC(=O)C3CCCCC3)SC3CS(=O)(=O)CC32)c(OC)c1 (centres undefined)	x	x	-1.1	-2.2
NC(=S)Cc1nc(-c2ccccc2)cs1	-4.5	0.5	29.8*	-3.7
CC(C)Cc1csc(NC(=O)c2ccc(Cl)cc2)c1C(=O)O	-2.1	1.4	-1.8	-5.5
COc1ccc(N=c2oc3cc(O)ccc3cc2C(=O)NCC2CCCO2)cc1 (centres undefined)	64.1*	81.7*	173.4*	14.9
O=C(NCc1ccco1)c1cnn2c(C(F)F)cc(-c3ccccc3)nc12	20.6	5.6	31.9*	-4.6
N#Cc1c(N)n(-c2ccc(C(=O)O)cc2)c2nc3ccccc3nc12	81.7*	92.2*	50.3*	-10.3
CCn1cc(C2C3=C(CC(C)(C)CC3=O)N(c3ccccc3)C3=C2C(=O)CC(C)(C)C3)c(C)n1	82.4*	22.7	u	-5.5
Cc1cccc(NC(=O)CN2C(=O)N/C(=C/c3ccc(C)o3)C2=O)c1	-24.8	-8.1	0.0	-5.3
O=C(N=C1SCC(=O)N1c1ccccc1Cl)c1ccccc1	-2.3	-2.3	-0.2	-3.4
COc1ccc(-n2nc([N+](=O)[O-])c(=NCCC3=CCCCC3)n2O)cc1	-3.9	-5.4	3.6	5.1
O=C(NCCc1ccccc1)C1CCN(S(=O)(=O)c2cccc3nsnc23)CC1	-9.7	0.3	2.0	-3.7
COc1ccc(CCC(=O)Nc2ccc(Cl)c(S(=O)(=O)N3CCCC3)c2)cc1	-6.2	2.0	-2.3	-4.3
CC1=C(C#N)C(=O)N(C)C(C)(C)C1	1.8	0.6	-3.6	-4.1
O=C(O/N=C1\CCS(=O)(=O)c2sccc21)C1CC1	1.9	0.0	100.7*	-2.2
Cc1ccc(F)cc1C(=O)N1CCCCC1c1cc(C(=O)NC(C)C)no1 (centres undefined)	x	x	x	-8.5
CN1CCc2c(sc(NC(=O)CS(=O)(=O)c3ccccc3)c2C(N)=O)C1	x	x	138.6*	6.3
CCn1c2ccccc2c2c3ncc4cccn4c3ccc21	88.1*	-35.3	68.2*	1.6
Cn1c(=O)n(CC(=O)O)c(=O)c2c1nc1n2CCCN1CCc1ccccc1	x	x	1.1	-2.1
Cc1ccc(Nc2nc(N)nc(CCl)n2)cc1	1.9	0.6	1.3	-4.7
Cc1cccn2c(=O)c(/C=C(\C#N)C(=O)NC3CCS(=O)(=O)C3)c(N3CCC(C)CC3)nc12 (centres undefined)	63.1*	19.2	84.5*	3.4
O=S1(=O)CCOC(CO)CN1Cc1ccc(Cl)c(Cl)c1 (centres undefined)	x	x	x	-8.1
O=C(Nc1ccc(N2CCOCC2)c(F)c1)c1cccs1	x	x	16.4*	x
CC(C)COP(=O)(OCC(C)C)C(O)c1ccc(N(C)C)cc1 (centres undefined)	-3.4	-0.5	4.2	-1.1
[O-][n+]1c2ccccc2cc2ccccc21	x	x	79.0*	-2.3
SMILES	Runt-SMMHC FRET	Runt-CBFb FRET	RanGTP-Impb inh	CaV13 FRET inh
Cc1oc(C(C)(C)C)cc1C(=O)Nc1ccc(N2CCOCC2)cc1	0.6	2.7	-1.5	-20.6
CC(=O)NC1CC2CCCC(C1)N2C(=O)Nc1ccc(Cl)cc1 (centres undefined)	x	x	x	-4.9
O=C(O)c1cccc(N/N=C/c2ccc(-c3ccccc3)cc2)c1	-11.3	-9.8	2.3	4.0
CCCc1cc(C(=O)Cc2nc3ccccc3s2)c(O)cc1O	-21.1	x	111.6*	-1.2
C=CCNc1nc(N2CCOCC2)c(C#N)c2c1CN(C)CC2	54.7*	31.9	95.7*	-4.9
COc1ccc(N(C(=O)c2snc(C(N)=O)c2N)C(C(=O)NCC2CCCO2)c2ccc(C)o2)cc1OC (centres undefined)	x	x	-0.2	-3.8
